Assay results of several laboratories.
Lines come from different studies, so protocols differ.
Target: cAMP-dependent protein kinase catalytic subunit alpha (PRKACA, Homo sapiens, UniProt P17612)

Cn1cc(-c2cc(F)cc(N3CCn4c(cc5c4CCCC5)C3=O)c2CO)cc(Nc2ccc(N3CCN(C4COC4)CC3)cn2)c1=O — inhibition (enzyme activity; inhibitor; 0.1 µM): 6%
C#Cc1n[nH]c2c(-c3cn([C@@H](C)c4ccccc4)c(=O)[nH]c3=O)cc(F)cc12 — inhibition (enzyme activity; inhibitor; 0.1 µM): 0%
Cn1cncc1[C@@](O)(COc1ccc(C#N)cc1-c1ccc(OC(F)(F)F)cc1)c1ccc(C#N)cc1 — remaining binding (cell-free assay; competition with immobilised ligand; 1 µM): 94%
Nc1ncnc2c1ncn2[C@@H]1O[C@H](COP(=O)(O)OP(=O)(O)OP(=O)(O)O)[C@@H](O)[C@H]1O — Km (enzyme activity; substrate; pH 7.4): 16.9 µM
Nc1ncc(-c2nc(N3CCOCC3)nc(N3CCOCC3)n2)c(C(F)F)n1 — remaining binding (binding; competition with immobilised ligand; 10 µM): 85%
Cc1nn(C)cc1-c1nc2c(N3CCN(Cc4ccc(Cl)cc4)CC3)c(Cl)cnc2[nH]1 — remaining binding (binding; competition with immobilised ligand; 1 µM): 57%
O=c1[nH]c2ccccc2n1C1CCN(Cc2ccc(-c3[nH]c4cc5ncnc5cc4nc3-c3ccccc3)cc2)CC1 — remaining signal (cell-free assay; 0.5 µM): 106%
Cn1cc(-c2cccc(N3CCc4c(sc5c4CC(C)(C)C5)C3=O)c2CO)cc(Nc2ccncn2)c1=O — inhibition (enzyme activity; inhibitor; 1 µM): -3%
C#Cc1n[nH]c2c(-c3cn(C(C)c4ccccn4)c(=O)[nH]c3=O)cc(F)cc12 (stereo not shown) — inhibition (enzyme activity; inhibitor; 1 µM): 15.6%
COc1ncccc1-c1cnn2ccc(N3CCN(C(=O)OC(C)C)CC3)nc12 — remaining binding (binding; competition with immobilised ligand; 1 µM): 66%
